Compounds with a hit are over-represented: about 4.1% of the library has one in this group of screens.
MPTP inh – blocks calcium-induced mitochondrial swelling; isolated mouse mitochondria, Ca2+ swelling absorbance, 30 min; inhibition, % at 10 µM; 360,000 compounds, 1.4% hits;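 active = inhibition of 50% or more, scaled per plate between neutral and stimulator controls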;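 also: 0% = DMSO wells given calcium and 100% = 1 mM EGTA wells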
ATG4B inhibitor – inhibitors of human ATG4B cysteine protease; Q9Y4P1; 340,000 compounds, 0.51% hits; AID 504462; ATG4B cleavage of LC3-PLA2, NBD-HPC fluorescence, 1 h; inhibition, % at 8.33 µM; in the data active = inhibition above about 40%
Target sequence (Q9Y4P1 whole entry, looked up): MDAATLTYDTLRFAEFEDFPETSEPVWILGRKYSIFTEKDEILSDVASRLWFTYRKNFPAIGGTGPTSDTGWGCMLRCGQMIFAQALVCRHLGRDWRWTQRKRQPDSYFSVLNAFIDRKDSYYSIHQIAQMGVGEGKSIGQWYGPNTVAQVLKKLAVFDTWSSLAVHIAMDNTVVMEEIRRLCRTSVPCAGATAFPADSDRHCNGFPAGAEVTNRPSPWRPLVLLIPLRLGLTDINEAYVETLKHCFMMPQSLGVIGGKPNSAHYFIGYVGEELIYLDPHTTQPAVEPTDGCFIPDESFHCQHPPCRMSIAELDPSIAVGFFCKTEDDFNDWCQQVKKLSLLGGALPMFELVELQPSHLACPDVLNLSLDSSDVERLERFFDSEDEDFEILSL
SMARCA2 act – increases SMARCA2 function in MMTV reporter cells; MG213 cells, MMTV-luciferase reporter, dexamethasone, overnight; activation, % at 9.1 µM; 370,000 compounds, 1% hits; AID 652017; in the data active = activation above about 7.8%;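 also: 0% = vehicle wells and 100% = reference activator wells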
MC4R ag barr – agonists of human melanocortin 4 receptor (MC4R) beta-arrestin | P32245 | AID 540308 | activation, % at 8.9 µM | 360,000 compounds, 0.98% hits | U2OS MC4R beta-arrestin complementation, luminescence; percent of melanotan II response, DMSO zero;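 active = activation above a per-plate cutoff, the mean activation of sample wells on that plate plus 3 SD, cut at about 8% in these data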
MC4R antag cAMP – human MC4R antagonism in cAMP assay; MC4R-expressing cells, MTII-stimulated cAMP, LANCE TR-FRET; 360,000 compounds, 0.48% hits; inhibition, % at 6.5 µM; P32245;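 active = inhibition above its plate's cutoff, the mean of tested wells on that plate plus 3 SD, cut at about 29% in these data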;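 also: 0% = Melanotan II alone and 100% = Melanotan II plus saturating MCL0020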
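Material – human MC4R-expressing U2OS cells · Repeats – no replicates · Detection – TR-FRET with Eu-cAMP and labeled anti-cAMP, 671 nm · Times – compound 30 min, challenge 1 h, detection 1 h · Compound – single nominal compound dose of 6.5 µM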
MPTP counter – Rhodamine 123 counter-screen of mitochondrial pore hits; shares compounds with MPTP inh; isolated mitochondria, membrane potential, Rhodamine 123 fluorescence; inhibition, % at 10 µM; 5,000 compounds, 78% hits; AID 624504; in the data active = inhibition above about 22%;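 also: 0% = DMSO vehicle and 100% = positive control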
MPTP abs DR – dose response confirmation of mitochondrial permeability transition pore inhibitors | isolated mitochondria swelling, absorbance | 780 compounds, 58% hits | shares compounds with MPTP inh | AID 651561 | IC50, µM; in the data active = IC50 below about 20 µM
MPTP counter DR – MPTP inhibitor counter-screen activity, dose response | shares compounds with MPTP inh | isolated mitochondria counterscreen, fluorescence read-out | IC50, µM | 780 compounds, 49% hits | AID 651564; in the data active = IC50 below about 80 µM
An asterisk follows results filed as active; i = inactive; . = no result given.

SMILES | MPTP inh | ATG4B inhibitor | SMARCA2 act | MC4R ag barr | MC4R antag cAMP | MPTP counter | others
COc1ccc2c(C)c(Cl)c(=O)oc2c1 | -1 | -11 | -2 | 0 | -1 | .
CCOC(=O)c1ccc(NC(=O)C(=O)NCCc2ccc(OC)cc2)cc1 | -2 | 4 | 2 | -3 | -2 | .
N/C(=N/OC(=O)c1ccccc1Cl)c1nonc1N | -1 | -3 | 8 | -3 | 1 | .
COc1ccc(C2CC(c3c(O)cc(C)oc3=O)=NCCS2)c(OC)c1 (centres undefined) | 0 | -21 | . | -2 | -18 | .
Cc1ccc(S(=O)(=O)N2CCCC(C(=O)Nc3c(C)n(C)n(-c4ccccc4)c3=O)C2)cc1 (centres undefined) | . | . | -2 | . | . | .
O=C(O)CCC1(c2ccccc2)NC(=O)NC1=O (centres undefined) | 0 | -1 | -2 | -2 | 7 | .
CC(NC(=O)CCC(=O)c1cccs1)c1ccccc1 (centres undefined) | -2 | 4 | 0 | 4 | 9 | .
CCN(CC)c1ccc(-c2sc(Nc3ccccc3)n[n+]2-c2ccc(F)cc2)cc1 | 61* | 21 | -1 | 4 | -1 | 102*
c1ccc2c(CCNc3ncnc4nc[nH]c34)cccc2c1 | 64* | -11 | -4 | -1 | 0 | 33*
O=C(CSc1nc2ccccc2nc1N1CCOCC1)NCc1ccc(Cl)cc1Cl | . | . | -4 | . | . | .
CCOc1ccc(NS(=O)(=O)c2cc(NC(=O)c3ccc(C)cc3)ccc2Cl)cc1 | 90* | -8 | -4 | -1 | -17 | 56*
S=C(NCCSCc1ccc(Cl)cc1Cl)Nc1ccccc1 | 97* | 35 | -3 | 1 | -10 | 105*
CCOc1ccc(-n2c(SCC(=O)Nc3ccc4c(c3)OCCO4)nnc2-c2ccncc2)cc1 | . | . | -5 | . | . | .
CNCCCC1Sc2ccccc2Oc2ccccc21 (centres undefined) | 79* | -14 | 5 | 0 | 0 | -5 | MPTP abs DR=5.1*;MPTP counter DR=>80
O=S(=O)(c1cccc(NC(=S)N2CCN(c3ccc(F)cc3)CC2)c1)C(F)F | 67* | -22 | -3 | -2 | 6 | 61*
C=CCN(CC=C)C[C@@H]1CSCCS(=O)(=O)N1 | . | . | -5 | . | . | .
CCCCCN1CCCCC(NC(=O)c2ccc3ccccc3c2)C1=O (centres undefined) | . | . | -2 | . | . | .
CCCCc1ccc(NC(=S)NCc2cccs2)cc1 | 84* | 25 | 2 | 1 | 10 | 80*
Cc1ccc(NC(=O)c2cc(S(=O)(=O)NCCC3=CCCCC3)ccc2F)cc1F | 83* | -1 | -6 | -1 | 12 | 78*
Cc1ccc(-n2c(SCC(=O)Nc3ccccc3-c3ccccc3)nnc2-c2ccccc2)cc1 | . | . | -4 | . | . | .
CCC(=O)Nc1cccc(-c2ccc(N3CCN(C)CC3)nn2)c1 | -2 | -6 | . | -2 | 0 | .
CCOC(=O)c1ccc(NC(=S)Nc2ccccc2)cc1 | 88* | -7 | 1 | 0 | 8 | 95*
COc1cccc(OCC(O)CN2CCC(CN3C(=O)c4cccc5cccc(c45)C3=O)CC2)c1 (centres undefined) | 72* | -22 | 0 | 2 | 14 | 50*
O=C(NNC(=S)NC1CCCCC1)c1sc2ccccc2c1Cl | 88* | 37 | -1 | -2 | 3 | 79*
Cc1n[nH]c(C)c1S(=O)(=O)NCCc1cccc(F)c1 | . | . | -4 | . | . | .
SMILES | MPTP inh | ATG4B inhibitor | SMARCA2 act | MC4R ag barr | MC4R antag cAMP | MPTP counter | others
CCN(CC)CCNC(=O)CCn1c(=S)[nH]c2cc3c(cc2c1=O)OCO3 | 2 | 5 | 1 | -2 | -1 | .
Cc1cc(OCC(=O)Nc2ccc(Br)cc2)cc2c1C(=O)CC(C)(C)O2 | 62* | -2 | -7 | 3 | 4 | 68*
CC(C)c1ccc(OCC(=O)Nc2ccncc2)cc1 | 74* | 2 | -2 | -1 | 4 | 71*
O=C(Nc1nnc(C(F)(F)F)s1)c1ccc(Br)s1 | 78* | 10 | 0 | 0 | 3 | 75*
CCOC(=O)c1cc2c(C)n(-c3ccc(C)cc3)c(C)c2ccc1=O | 82* | 2 | -2 | -2 | -5 | 35*
c1ccc(CCCNc2ncnc3nc[nH]c23)cc1 | -2 | 3 | 0 | 0 | 15 | .
c1ccc2c(C[C@@H]3CNCCN3CC3CCCCC3)cccc2c1 | 54* | -8 | 0 | 4 | -4 | -12
O=C(CCN1C(=O)/C(=C/c2ccc(Cl)cc2)SC1=S)NCCCn1ccnc1 | 60* | 5 | -1 | -2 | 2 | 72*
COC(=O)C1CN(C2CCCC2)CCS(=O)(=O)N1Cc1ccc(F)cc1 (centres undefined) | . | . | 0 | . | . | .
COc1ccc(CNS(=O)(=O)c2ccc3c(c2)CC(C)N3C(=O)C2CC2)cc1 (centres undefined) | 99* | -6 | -4 | -2 | 2 | 88*
CCc1ccc(OCC(=O)Nc2ccncc2)cc1 | 63* | -4 | -2 | 1 | 9 | 58*
O=C(CC1CCCC1)N[C@H](C(=O)N1CCC[C@H]1C(=O)NC1CCCC1)c1ccccc1 | . | . | -3 | . | . | .
O=C1SCCc2c1n(Cc1ccccc1)c1ccccc21 | 6 | 1 | 0 | 0 | 1 | .
Cc1ccccc1NC(=S)NC(NC(=O)c1ccccc1C)C(Cl)(Cl)Cl (centres undefined) | 78* | -1 | 1 | 1 | 3 | 88*
O=C1[C@@H](C2CCCCC2)[C@@H]2c3ccccc3C=NN2[C@@H]2c3ccccc3C=NN12 | . | . | -4 | . | . | .
O=C(/C=C/c1ccc2c(c1)OCCCO2)c1ccccc1O | 1 | -4 | 3 | 3 | 12 | .
CN1[C@@H](Cc2ccccc2)COc2cccc(N3CCSCC3)c2S1(=O)=O | . | . | -2 | . | . | .
Cc1nc2ccc(NS(=O)(=O)c3cccc([N+](=O)[O-])c3)cc2s1 | 55* | 2 | -5 | 0 | 10 | 72*
CCN(CC)c1ccc2nc3ccc(N)cc3[n+](-c3ccccc3)c2c1 | 54* | 14 | -8 | -9 | -25 | 24*

Compound activity as filed in PubChem.
